Measured values from ChEMBL document CHEMBL1143851, “Antimicrobial susceptibilities of Peptostreptococcus anaerobius and the newly described Peptostreptococcus stomatis isolated from various human sources” (2007).
≈ marks a conversion by molar mass, not a printed value.

How the values were obtained:
[1] = tested on: Peptostreptococcus anaerobius; assay: Antibacterial activity against Peptostreptococcus anaerobius; format: functional
Outline: (§1)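 Clinical isolates (1985–2005) revived from −70°C stocks and subcultured on brucella blood agar. Etest MICs: 48-h anaerobic growth on prereduced brucella and fastidious anaerobe agars (5% defibrinated sheep blood, hemin, vitamin K1) suspended in 0.9% NaCl to 1–2 McFarland, spread on fresh plates of both media; incubated anaerobically at 37°C for 48 h (72 h for slow growers).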

[2] = tested on: Peptostreptococcus stomatis; assay: Antibacterial activity against Peptostreptococcus stomatis; format: functional; outline: as §1

| MIC50 [1] | MIC90 [1] | MIC50 [2] | MIC90 [2] | SMILES |
| --- | --- | --- | --- | --- |
| 0.25 µg/mL (≈ 0.526 µM) | 0.38 µg/mL (≈ 0.799 µM) | 0.047 µg/mL (≈ 0.0988 µM) | 0.19 µg/mL (≈ 0.4 µM) | C[C@@H](O)[C@H]1C(=O)N2C(C(=O)O)=C(S[C@@H]3CN[C@H](C(=O)Nc4cccc(C(=O)O)c4)C3)[C@H](C)[C@H]12 [ERTAPENEM] |
| 0.19 µg/mL (≈ 0.447 µM) | 0.75 µg/mL (≈ 1.76 µM) | < 0.016 µg/mL | 0.016 µg/mL (≈ 0.0376 µM) | CCC[C@@H]1C[C@@H](C(=O)N[C@@H]([C@H]2O[C@H](SC)[C@H](O)[C@@H](O)[C@H]2O)[C@H](C)Cl)N(C)C1 [CLINDAMYCIN] |
| 0.125 µg/mL (≈ 0.311 µM) | 0.125 µg/mL (≈ 0.311 µM) | 0.094 µg/mL (≈ 0.234 µM) | 0.125 µg/mL (≈ 0.311 µM) | COc1c(N2C[C@@H]3CCCN[C@@H]3C2)c(F)cc2c(=O)c(C(=O)O)cn(C3CC3)c12 [MOXIFLOXACIN] |
| 0.094 µg/mL (≈ 0.549 µM) | 0.19 µg/mL (≈ 1.11 µM) | < 0.016 µg/mL | 0.047 µg/mL (≈ 0.275 µM) | Cc1ncc([N+](=O)[O-])n1CCO [METRONIDAZOLE] |
| 0.38 µg/mL (≈ 0.889 µM) | 0.75 µg/mL (≈ 1.75 µM) | 0.064 µg/mL (≈ 0.15 µM) | 0.38 µg/mL (≈ 0.889 µM) | CO[C@@]1(NC(=O)Cc2cccs2)C(=O)N2C(C(=O)O)=C(COC(N)=O)CS[C@@H]21 [CEFOXITIN] |
| 0.125 µg/mL (≈ 0.342 µM) | 0.38 µg/mL (≈ 1.04 µM) | < 0.016 µg/mL | 0.094 µg/mL (≈ 0.257 µM) | CC1(C)S[C@@H]2[C@H](NC(=O)[C@H](N)c3ccc(O)cc3)C(=O)N2[C@H]1C(=O)O [AMOXICILLIN] |
| 0.5 µg/mL (≈ 0.668 µM) | 1 µg/mL (≈ 1.34 µM) | 0.19 µg/mL (≈ 0.254 µM) | 0.75 µg/mL (≈ 1 µM) | CC[C@H]1OC(=O)[C@H](C)[C@@H](O[C@H]2C[C@@](C)(OC)[C@@H](O)[C@H](C)O2)[C@H](C)[C@@H](O[C@@H]2O[C@H](C)C[C@H](N(C)C)[C@H]2O)[C@](C)(O)C[C@@H](C)CN(C)[C@H](C)[C@@H](O)[C@]1(C)O [AZITHROMYCIN] |
